One may read the inhibition as the share of the control response that was lost under treatment. A higher inhibition goes with strong suppression. Broadly, the IC50 is the concentration that inhibits the measured activity by half.

The target in data set [1] is T1, hERG (KCNH2) (Homo sapiens, UniProt Q12809). Put plainly: Inhibition of hERG transiently transfected in CHO cells at 10 uM at -100 mV holding potential by whole-cell patch clamp electrophysiology method relative to control. The conditions noted are these: CHO cells transiently transfected with hERG. The class given is toxicity, cell-based. In general terms: The hERG channel carries a current that helps repolarise heart muscle cells.

The target of data set [2] is T2, Potassium channel subfamily T member 1 (Homo sapiens, UniProt Q5JUK3).
T2 sequence (Q5JUK3 whole entry): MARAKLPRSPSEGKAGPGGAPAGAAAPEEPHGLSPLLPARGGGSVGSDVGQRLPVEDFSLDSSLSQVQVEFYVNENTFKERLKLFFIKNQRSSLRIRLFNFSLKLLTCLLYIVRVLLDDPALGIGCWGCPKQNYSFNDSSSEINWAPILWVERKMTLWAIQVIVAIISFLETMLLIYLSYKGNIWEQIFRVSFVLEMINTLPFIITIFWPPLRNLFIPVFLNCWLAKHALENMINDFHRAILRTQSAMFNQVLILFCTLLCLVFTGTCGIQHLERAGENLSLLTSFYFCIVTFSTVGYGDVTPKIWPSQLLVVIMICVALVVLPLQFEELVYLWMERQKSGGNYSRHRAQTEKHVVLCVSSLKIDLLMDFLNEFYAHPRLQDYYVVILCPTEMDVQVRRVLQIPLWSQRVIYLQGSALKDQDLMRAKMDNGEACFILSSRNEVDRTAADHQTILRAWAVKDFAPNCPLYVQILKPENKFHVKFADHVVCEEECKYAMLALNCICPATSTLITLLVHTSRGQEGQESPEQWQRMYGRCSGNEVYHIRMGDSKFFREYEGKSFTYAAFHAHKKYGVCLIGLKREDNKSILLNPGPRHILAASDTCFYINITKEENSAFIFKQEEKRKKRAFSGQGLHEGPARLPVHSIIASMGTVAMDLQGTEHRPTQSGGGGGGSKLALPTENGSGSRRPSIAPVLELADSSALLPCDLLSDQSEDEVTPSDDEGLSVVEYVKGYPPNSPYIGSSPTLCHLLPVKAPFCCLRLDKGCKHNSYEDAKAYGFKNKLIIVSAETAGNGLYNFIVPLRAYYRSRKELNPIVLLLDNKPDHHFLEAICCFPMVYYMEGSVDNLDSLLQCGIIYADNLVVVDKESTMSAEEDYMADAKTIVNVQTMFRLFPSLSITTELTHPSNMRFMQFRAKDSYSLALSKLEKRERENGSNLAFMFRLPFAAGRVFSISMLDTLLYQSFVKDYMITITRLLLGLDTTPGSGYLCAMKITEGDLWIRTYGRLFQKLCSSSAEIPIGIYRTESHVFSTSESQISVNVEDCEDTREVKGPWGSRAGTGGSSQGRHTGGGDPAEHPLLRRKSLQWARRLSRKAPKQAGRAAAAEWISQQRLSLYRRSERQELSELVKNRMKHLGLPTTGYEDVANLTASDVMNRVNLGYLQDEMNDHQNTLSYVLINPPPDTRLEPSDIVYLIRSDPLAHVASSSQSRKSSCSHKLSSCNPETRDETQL
Put plainly: Inhibition of human KCNT1 (98 to 354 residues) expressed in CHO cells assessed as reduction in thallium fluorescent signal incubated for 15 mins followed by LOX addition measured after 15 mins by FluxOR green dye based fluorescence analysis. The class given is cell-based.

Data set [3] is described as follows: Intrinsic clearance in human liver microsomes incubated upto 60 mins in presence of NADPH and UDPGA by LC-MS analysis. In kind it is ADME, Microsome. Conditions: read-out: CLH; call rule not given here. In general terms: Liver microsomes are vesicles of endoplasmic reticulum, rich in cytochrome P450 enzymes.
Data set [4] can be described thus: Plasma protein binding in human at 10 uM incubated for 4 hrs by rapid equilibrium dialysis based LC-MS/MS analysis. The conditions noted are these: read-out: PPB. The class given is ADME, cell-free. For orientation: In equilibrium dialysis only unbound substance equilibrates across the membrane.
Data set [5] has as its target T3, Potassium channel subfamily T member 2 (Homo sapiens, UniProt Q6UVM3).
T3 sequence (Q6UVM3 whole entry): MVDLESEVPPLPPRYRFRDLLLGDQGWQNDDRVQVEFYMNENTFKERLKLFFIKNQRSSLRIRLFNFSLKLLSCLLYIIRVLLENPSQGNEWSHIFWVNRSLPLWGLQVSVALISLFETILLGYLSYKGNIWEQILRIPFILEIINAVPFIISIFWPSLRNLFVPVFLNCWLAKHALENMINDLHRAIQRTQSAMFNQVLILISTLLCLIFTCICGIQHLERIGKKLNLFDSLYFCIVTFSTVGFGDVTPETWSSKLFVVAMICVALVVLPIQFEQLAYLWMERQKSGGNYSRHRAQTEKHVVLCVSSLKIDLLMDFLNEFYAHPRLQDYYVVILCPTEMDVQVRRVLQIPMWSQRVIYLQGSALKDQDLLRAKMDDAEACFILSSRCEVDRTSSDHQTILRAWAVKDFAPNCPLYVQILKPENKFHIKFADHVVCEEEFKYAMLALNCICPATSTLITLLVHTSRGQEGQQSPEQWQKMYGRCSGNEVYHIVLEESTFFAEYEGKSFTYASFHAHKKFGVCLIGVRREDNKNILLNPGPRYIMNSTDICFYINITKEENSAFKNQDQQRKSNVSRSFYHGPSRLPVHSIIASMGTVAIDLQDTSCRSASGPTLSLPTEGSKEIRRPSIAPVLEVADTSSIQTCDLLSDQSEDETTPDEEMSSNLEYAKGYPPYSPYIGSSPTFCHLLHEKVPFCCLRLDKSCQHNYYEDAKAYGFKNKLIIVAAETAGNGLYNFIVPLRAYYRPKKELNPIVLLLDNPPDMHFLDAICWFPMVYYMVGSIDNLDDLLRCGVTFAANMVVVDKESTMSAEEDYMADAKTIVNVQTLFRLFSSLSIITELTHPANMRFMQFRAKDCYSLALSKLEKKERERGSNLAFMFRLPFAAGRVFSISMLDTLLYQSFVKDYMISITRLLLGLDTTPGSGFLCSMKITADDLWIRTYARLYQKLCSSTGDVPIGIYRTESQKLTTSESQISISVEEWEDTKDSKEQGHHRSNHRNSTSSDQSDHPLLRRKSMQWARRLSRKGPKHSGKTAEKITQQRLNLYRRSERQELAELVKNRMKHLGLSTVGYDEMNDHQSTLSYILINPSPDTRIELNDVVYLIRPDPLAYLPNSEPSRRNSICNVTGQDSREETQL
Put plainly: Inhibition of human KCNT2 expressed in HEK cells at +60 mV holding potential by whole-cell patch clamp electrophysiology method. The class given is cell-based. The method, boiled down:
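Human KCNT2 transiently expressed in HEK cells and recorded by whole-cell patch clamp at 20–22 °C, 24 h after transfection. Pipette (mM): 130 KCl, 10 NaCl, 10 HEPES, 5 EGTA, pH 7.3–7.4, with ATP omitted. Each cell received one perfused concentration; DMSO ≤0.3%. Current at the end of the depolarizing pulse was normalized and fitted to a binding isotherm with Hill coefficient; ≥6 determinations per point, mean ± SEM.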

Data set [6] addresses Voltage-gated inwardly rectifying potassium channel KCNH2 (Homo sapiens, UniProt Q12809). In words: Inhibition of hERG transiently transfected in CHO cells at 10 uM at -100 mV holding potential by whole-cell patch clamp electrophysiology method. The class given is toxicity, cell-based. The method, boiled down:
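hERG transiently expressed in CHO cells (eGFP co-transfection marker) and recorded by whole-cell patch clamp at 20–22 °C, 24 h post-transfection. […] Pipette (mM): 140 KCl, 2 MgCl2, 10 EGTA, 10 HEPES, 5 Mg-ATP. Protocol: 1 s steps from −80 to +60 mV, then 140 ms at −100 mV. Tail current at −100 mV read as I_drug/I_CTL with 10 μM drug; ≥3 cells.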

Data set [7] in a line: Stability in human plasma assessed as compound remaining incubated upto 120 mins […] by LC-MS analysis. In kind it is ADME, cell-free. The conditions noted are these: read-out: Stability. The method, boiled down:
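Human plasma prewarmed to 37 °C and centrifuged; compound added at 37 °C. Samples taken at 0, 30, 60, 90 and 120 min, quenched into ice-cold methanol with internal standard, and measured by LC-MS as % remaining relative to 0 min. Duplicates; procaine as control.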

The target of data set [8] is T1, hERG (KCNH2). Put plainly: Inhibition of hERG expressed in HEK293 cells at 10 uM by thallium flux assay relative to control. Conditions: HEK293 cells that express hERG.
Data set [9] concerns the target T1, hERG (KCNH2). In words: Inhibition of hERG expressed in HEK293 cells at 10 uM by whole-cell patch clamp electrophysiology method relative to control. The conditions noted are these: HEK293 cells that express hERG. In kind it is toxicity, cell-based.

Sequence of Voltage-gated inwardly rectifying potassium channel KCNH2 (Q12809 whole entry): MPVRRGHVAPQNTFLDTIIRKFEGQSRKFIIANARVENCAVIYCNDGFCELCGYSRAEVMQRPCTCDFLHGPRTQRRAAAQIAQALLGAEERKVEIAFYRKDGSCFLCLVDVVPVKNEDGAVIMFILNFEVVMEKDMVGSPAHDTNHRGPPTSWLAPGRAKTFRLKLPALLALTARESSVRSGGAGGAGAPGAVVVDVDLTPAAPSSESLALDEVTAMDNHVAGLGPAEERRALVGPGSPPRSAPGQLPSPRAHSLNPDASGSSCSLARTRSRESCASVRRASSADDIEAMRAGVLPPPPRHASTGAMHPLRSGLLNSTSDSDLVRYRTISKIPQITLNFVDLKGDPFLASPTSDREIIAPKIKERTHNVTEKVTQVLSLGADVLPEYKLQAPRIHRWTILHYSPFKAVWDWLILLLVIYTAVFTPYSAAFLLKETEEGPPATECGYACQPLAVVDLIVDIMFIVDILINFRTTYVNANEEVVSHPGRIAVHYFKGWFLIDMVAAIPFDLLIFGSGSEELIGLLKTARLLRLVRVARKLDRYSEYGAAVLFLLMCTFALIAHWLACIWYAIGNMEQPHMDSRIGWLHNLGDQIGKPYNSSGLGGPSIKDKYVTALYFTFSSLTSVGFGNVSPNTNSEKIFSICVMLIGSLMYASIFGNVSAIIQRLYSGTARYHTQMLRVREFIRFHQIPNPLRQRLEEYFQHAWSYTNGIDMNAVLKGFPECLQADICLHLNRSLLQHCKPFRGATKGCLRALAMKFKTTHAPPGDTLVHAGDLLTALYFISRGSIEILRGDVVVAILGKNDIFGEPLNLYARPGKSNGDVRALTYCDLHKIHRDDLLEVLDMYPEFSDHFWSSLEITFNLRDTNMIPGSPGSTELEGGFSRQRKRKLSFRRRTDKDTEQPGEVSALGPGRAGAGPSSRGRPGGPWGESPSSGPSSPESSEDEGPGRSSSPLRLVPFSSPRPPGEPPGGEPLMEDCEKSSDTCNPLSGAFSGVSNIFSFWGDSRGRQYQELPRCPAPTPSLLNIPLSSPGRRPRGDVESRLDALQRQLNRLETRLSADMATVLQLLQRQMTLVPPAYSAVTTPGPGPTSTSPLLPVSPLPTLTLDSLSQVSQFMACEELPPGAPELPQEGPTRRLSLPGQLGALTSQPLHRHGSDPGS
T1 sequence (Q12809 whole entry): as above

Turning to `Oc1ccc2ccccc2c1CNCCc1c[nH]c2ccccc12`, at hERG (KCNH2) [1], the inhibition at 10 µM stood at 30%. For the same molecule, the half-inhibitory concentration (IC50) in data set [2] came out at 8.7 µM.
In the case of `O=S(=O)(Nc1ccc2c(c1)CCN2Cc1ccc(C(F)(F)F)cc1C(F)(F)F)C1CCCCC1`, the CLint scaled in data set [3] was less than 1 mL/min/kg. The fraction unbound at 4 h, 10 µM in [4] was found to be 0.01. The molecule also yielded an IC50 in [5] of 1.27 µM. Besides, the “inhibition (INH)” value in data set [6] is reported as “Not Active”. Besides, the remaining at 2 h in data set [7] was less than 80%.
Consider `COc1ccc(Cl)cc1NC(=O)CN1CCN(S(=O)(=O)N2CCC(C)CC2)CC1`, for which the inhibition at 10 µM against hERG (KCNH2) [8] worked out at 40%.
At hERG (KCNH2) [9], `Cc1cc(O)ccc1N/C=C/C(=O)c1ccccc1` yielded an inhibition at 10 µM of 15%.
In the case of `CC(C)(C)CNC(=O)Nc1ccc2c(c1)CCN2Cc1ccc(F)cc1`, at 10 µM the inhibition against hERG (KCNH2) [1] was 30%. In addition, the concentration for half-maximal inhibition (IC50) in data set [2] is 5.5 µM.
In turn, `O=C(Nc1cccc(C(F)(F)F)c1)c1ccc2nc(N3C(=O)c4ccccc4C3=O)sc2c1` registered an inhibition at 10 µM at hERG (KCNH2) [9] of 15%.
Turning to `O=C(NCc1ccccc1)[C@H](Cc1c[nH]c2ccccc12)NCc1ccc(Oc2ccccc2)cc1`, the CLint scaled in [3] is less than 80 mL/min/kg. The fraction unbound at 4 h, 10 µM in [4] is 0.01. Moreover, the “inhibition (INH)” value in data set [6] is “Not Active”. Further, the remaining at 2 h in data set [7] was less than 80%.
Regarding `CCOC(=O)[C@@H]1CS[C@@]2(C(=O)Nc3ccc(Br)cc32)N1C(=O)c1ccc(Cl)cc1`, the “inhibition (INH)” value in data set [6] is on record as “Not Active”. Also, the remaining at 2 h in data set [7] was found to be 0%.

The values are drawn from ChEMBL document CHEMBL5512679, “In Silico Assisted Identification, Synthesis, and In Vitro Pharmacological Characterization of Potent and Selective Blockers of the Epilepsy-Associated KCNT1 Channel” (J Med Chem, 2024).
